Data set [1] concerns Rattus norvegicus. The data set is described as follows: Toxicity in rat assessed as ulcer index at 0.08 mmol/kg, po after 6 hrs. It counts as organism-based. Conditions: in vivo. The gist of the method:
(§1)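 Rats fasted 24 h (water allowed) were dosed orally in 1.7 mL 1% methylcellulose; vehicle controls received the same. Stomachs were removed 6 h later after CO2 euthanasia. Ulcer index is the summed ulcer length (mm) per stomach averaged over n = 4, given as mean ± SEM.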

Data set [2] has as its system Rattus norvegicus. The data set is described as follows: Analgesic activity against sodium chloride-induced abdominal constriction in rat at 48 umol/kg, po after 30 mins. It counts as functional, Abdomen. The gist of the method: (§2)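 4% NaCl-induced writhing (abdominal constriction) assay in rats after oral dosing; writhing inhibition scored at 30 and 60 min post-dose; reported as % inhibition, mean ± SEM, n = 4.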

Data set [3] concerns Rattus norvegicus. In words: Antiinflammatory activity against carrageenan-induced foot paw edema in rat. It counts as functional. The gist of the method:
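Carrageenan-induced rat paw edema after oral administration; ED50 taken as the dose lowering the inflammatory response by 50% in the group of animals (n = 4).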
A general note: In the carrageenan paw model, swelling and tenderness develop within hours.

Data set [4] relates to Rattus norvegicus. In words: Analgesic activity against sodium chloride-induced abdominal constriction in rat at 48 umol/kg, po after 60 mins. It counts as functional, Abdomen. An outline of the steps: as §2
A short description of data set [5]: Effect on nitric oxide release in phosphate-buffered solution in presence of porcine liver esterase by Sievers nitric oxide analyzer. It counts as functional. The gist of the method: (§3)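 Porcine liver esterase (29 units, suspension in 3.2 M ammonium sulfate) in phosphate buffer (3 mL) at pH 8.0, 37 °C; compound injected as a DMSO solution. NO is swept by N2 to a chemiluminescence analyzer and AUC is quantified against a calibration curve. The time to more than 90% of theoretical NO is read graphically from time vs mol NO/min curves.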

The nature of data set [6]: Effect on nitric oxide release assessed as time required to detect more than 90% of NO/mol of compound by Sievers nitric oxide analyzer. The format is functional. An outline of the steps:
as §3

Data set [7] is described as follows: Effect on nitric oxide release in phosphate-buffered solution at pH 7.4 by Sievers nitric oxide analyzer. It counts as functional. An outline of the steps: (§4)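 Compound in DMSO injected into a sealed cell holding deoxygenated 0.1 M phosphate buffer (3 mL, pH 7.4) with 50 µM DTPA at 37 °C. NO is carried by N2 purge to a chemiluminescence analyzer, and AUC is converted with a calibration curve to mol NO/mol compound. The time to about 50% of theoretical NO is read graphically from time vs mol NO/min curves.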

Data set [8] can be described thus: Effect on nitric oxide release phosphate-buffered solution assessed as time required to detect about 50% of NO/mol of compound by Sievers nitric oxide analyzer. It counts as functional. An outline of the steps:
as §4

For data set [9], the system named is Rattus norvegicus. In words: Analgesic activity against sodium chloride-induced abdominal constriction in rat at 277 umol/kg, po after 30 mins. The format is functional, Abdomen. An outline of the steps: as §2
Data set [10] has as its system Rattus norvegicus. The data set is described as follows: Toxicity in rat assessed as ulcer index at 1.38 mmol/kg, po after 6 hrs. It counts as organism-based. Particulars: in vivo. An outline of the steps:
as §1

The test system of data set [11] is Rattus norvegicus. In words: Analgesic activity against sodium chloride-induced abdominal constriction in rat at 277 umol/kg, po after 60 mins. It counts as functional, Abdomen. An outline of the steps:
as §2

The test system of data set [12] is Rattus norvegicus. In words: Analgesic activity against sodium chloride-induced abdominal constriction in rat at 84 umol/kg, po after 60 mins. It counts as functional, Abdomen. An outline of the steps:
as §2

Data set [13] relates to Rattus norvegicus. In words: Analgesic activity against sodium chloride-induced abdominal constriction in rat at 84 umol/kg, po after 30 mins. The format is functional, Abdomen. The gist of the method: as §2
Data set [14] relates to Rattus norvegicus. In words: Analgesic activity against sodium chloride-induced abdominal constriction in rat at 68 umol/kg, po after 60 mins. The format is functional, Abdomen. An outline of the steps: as §2
For data set [15], the system named is Rattus norvegicus. The data set is described as follows: Analgesic activity against sodium chloride-induced abdominal constriction in rat at 68 umol/kg, po after 30 mins. The format is functional, Abdomen. An outline of the steps: as §2

The ED50 is the dose that gives a 50% effect, or the effect in half of the subjects. Lower therefore signals an effect at a small dose. Turning to `COc1ccc2c(c1)c(CC(=O)OCOC(=O)[C@@H]1CCCN1/[N+]([O-])=N/OCOC(C)=O)c(C)n2C(=O)c1ccc(Cl)cc1`, the UI in data set [1] came to 0. Also, the Activity in [2] came out at 36.3%; in data set [4], 61.5%; in data set [5] it was 1.8; in data set [7] it was 1.1. The 50% effective dose (ED50) in data set [3] came to 18.5 µmol/kg. Also, the TIME was found to be 0.0533 h in data set [6] and 45 h in [8].
As for `CC(=O)Oc1ccccc1C(=O)O` [ASPIRIN], the Activity came to 56.5% in data set [9] and 64.3% in data set [11]. Besides, in data set [10], the UI is listed as 51.4. Besides, the ED50 in data set [3] is 710 µmol/kg.
On to `O=C(O)[C@@H]1CCCN1/[N+]([O-])=N/O`, for which the TIME in data set [6] is 0.0005 h. Moreover, the Activity in data set [7] turned out to be 2.
On to `COc1ccc2c(c1)c(CC(=O)O)c(C)n2C(=O)c1ccc(Cl)cc1` [INDOMETHACIN], for which the UI in [1] turned out to be 64.5. For the same compound, the Activity in data set [12] came to 67.6%; in data set [13], 51.8%. The ED50 in data set [3] came to 11.8 µmol/kg.
In the case of `CC(=O)OCO/N=[N+](\[O-])N1CCC[C@H]1C(=O)OCOC(=O)c1ccccc1OC(C)=O`, the Activity turned out to be 65.8% in data set [14], 24.6% in data set [15], 1.9 in data set [5] and 1.1 in data set [7]. Moreover, in [10], the UI is recorded as 0.75. The ED50 in [3] turned out to be 314 µmol/kg. Also, the results for the TIME in data set [6] and in data set [8] were 0.04 h and 43 h, respectively.
